Measurements: publication PMC3690275 (Journal of medicinal chemistry, 2013)

How the values were obtained:
[1] = thermodynamic solubility assay; format: physicochemical; details: PBS pH 7.4, relative to compound 1
[2] = test system: INS-1E β-cells; assay: caspase-3/7 assay in INS-1E β-cells; format: cell-based, rat
Procedure, shortened: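 Rat INS-1E β-cells co-treated with a cytokine mixture and the test compound over a dose range; caspase-3/7 activity read after 48 h. IC50 is fitted from triplicate dose-responses. Maximum activity is expressed as % rescue from cytokine-induced caspase-3/7 activation. For the cytokine-optimization runs, values are the mean ± standard error of three independent experiments with six replicates each.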

[3] = test system: STAT1; format: cell-based, rat; details: co-treatment with IFN-γ, 30 min, immunofluorescence imaging

Question: Which “fold increase in solubility compared to 1” value [1] does the source give for `C[C@@H]1CN([C@@H](C)CO)C(=O)c2cccc(NC(=O)N(C)c3cccc4ccccc34)c2O[C@H]1CN(C)S(=O)(=O)c1ccc2c(c1)OCCO2` [Compound 7b] here?
Answer: Its value is 110 fold.

Question: For `C[C@@H]1CN([C@@H](C)CO)C(=O)c2cccc(NC(=O)Nc3cccc4ccccc34)c2O[C@H]1CN(C)S(=O)(=O)c1ccc2c(c1)OCCO2` [Compound 1], which “protective effect in the caspase assay” value ([2]; condition A: standard concentrations of cytokines) is on record?
Answer: The value was “small protective effect”.

Question: What about the “rescue efficacy in the caspase assay” value ([2]; condition B: IL-1β and TNF-α lowered 20- and 10-fold, IFN-γ increased 4-fold) of the same compound?
Answer: The value was “higher rescue efficacy”.

Question: What about the “reduction of caspase activity” value ([2]; condition C (IFN-γ 500 ng/mL), INS-1E β-cells, 48 h) of the same compound?
Answer: Its value is 74%.

Question: And the “effect on IFN-γ-induced nuclear localization of STAT1” value [3]?
Answer: Its value is “nearly abolished this nuclear localization of STAT1”.

Question: For `C[C@@H]1CN([C@@H](C)CO)C(=O)c2cccc(NC(=O)Nc3cccc4ncccc34)c2O[C@H]1CN(C)S(=O)(=O)c1ccc2c(c1)OCCO2` [Compound 7f], which “fold increase in solubility compared to 1” value [1] is on record?
Answer: The value was 1400 fold.

Question: What does the source list for `C[C@@H]1CN([C@@H](C)CO)C(=O)c2cccc(NC(=O)NCc3cccc4ccccc34)c2O[C@H]1CN(C)S(=O)(=O)c1ccc2c(c1)OCCO2` [Compound 7a]?
Answer: activity in the caspase assay (in words) ([2]; INS-1E β-cells): inactive; effect on IFN-γ-induced nuclear localization of STAT1 [3]: did not inhibit nuclear translocation of STAT1

Question: With `C[C@@H]1CN([C@@H](C)CO)C(=O)c2cccc(NC(=O)Nc3cccc4cccnc34)c2O[C@H]1CN(C)S(=O)(=O)c1ccc2c(c1)OCCO2` [Compound 7i, N-(((2R,3R)-5-((S)-1-hydroxypropan-2-yl)-3-methyl-6-oxo-10-(3-(quinolin-8-yl)ureido)-3,4,5,6-tetrahydro-2H-benzo[b][1,5]oxazocin-2-yl)methyl)-N-methyl-2,3-dihydrobenzo[b][1,4]dioxine-6-sulfonamide] as the compound, how does the “effect on IFN-γ-induced nuclear localization of STAT1” value [3] read?
Answer: The value was “nearly abolished this nuclear localization of STAT1”.
